In ChEMBL document CHEMBL4689842, “EUbOPEN Chemogenomics Library wave 1” (2021):

Key:
U2OS [1] = assay: Multiplex assay against U2OS; format: toxicity, cell-based; settings: human
Outline: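 Per cents of healthy-nucleus cells form the tubulin, mitochondrial-mass and membrane-permeability phenotype values. Live cells were stained at seeding with Hoechst33342, BioTracker Green Microtubule Cytoskeleton Dye, MitoTracker Red and Annexin V Alexa Fluor 680. After compound addition they were imaged on a CQ1 microscope at 37°C and 5% CO2, and CellPathfinder machine-learning gating split them into Hoechst high-intensity objects or normal cells, normal cells into healthy, pyknosed or fragmented nuclei, and pyknosed cells into mitotic or apoptotic.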

U2OS [2] = assay: Incucyte cell viability with U2OS; format: toxicity, cell-based; settings: human, 10 µM, compound concentration 10 uM; also: filed as whole numbers so only -1 and 0 and 1 occur
[3] = 12 h, 1 µM, compound concentration 1 uM, replicate 1
[4] = 12 h, 1 µM, compound concentration 1 uM, replicate 2
[5] = 12 h, 10 µM, compound concentration 10 uM, replicate 1
[6] = 12 h, 10 µM, compound concentration 10 uM, replicate 2
[7] = 24 h, 1 µM, compound concentration 1 uM, replicate 1
[8] = 24 h, 1 µM, compound concentration 1 uM, replicate 2
[9] = 24 h, 10 µM, compound concentration 10 uM, replicate 1
[10] = 24 h, 10 µM, compound concentration 10 uM, replicate 2

Cl.Cn1c2c(c3ccc(Cl)c(Cl)c31)C(C#N)C1(CCNCC1)NC2=O (configuration not stated)
Population Apoptotic (%) (U2OS [1]; [3]): 30% | Population Fragmented Nuclei (%) (U2OS [1]; [3]): 2% | Population Healthy Nuclei (%) (U2OS [1]; [3]): 90% | Population Hoechst High Intensity Objects (%) (U2OS [1]; [3]): 1% | Population Mitochondria Different-Phenotype (%) (U2OS [1]; [3]): 14% | Population Mitotic Cells (%) (U2OS [1]; [3]): 69% | Population Normal (%) (U2OS [1]; [3]): 98% | Population Pyknosed Nuclei (%) (U2OS [1]; [3]): 7% | Population Tubulin-Different-Phenotype (%) (U2OS [1]; [3]): 19% | Total Cell Count (U2OS [1]; [3]): 137 | Population Apoptotic (%) (U2OS [1]; [4]): 0% | Population Fragmented Nuclei (%) (U2OS [1]; [4]): 4% | Population Healthy Nuclei (%) (U2OS [1]; [4]): 94% | Population Hoechst High Intensity Objects (%) (U2OS [1]; [4]): 13% | Population Membrane Permeable-Phenotype (%) (U2OS [1]; [4]): 9% | Population Mitochondria Different-Phenotype (%) (U2OS [1]; [4]): 36% | Population Mitotic Cells (%) (U2OS [1]; [4]): 100% | Population Normal (%) (U2OS [1]; [4]): 86% | Population Pyknosed Nuclei (%) (U2OS [1]; [4]): 0% | Population Tubulin-Different-Phenotype (%) (U2OS [1]; [4]): 38% | Total Cell Count (U2OS [1]; [4]): 159 | Population Apoptotic (%) (U2OS [1]; [5]): 56% | Population Fragmented Nuclei (%) (U2OS [1]; [5]): 20% | Population Healthy Nuclei (%) (U2OS [1]; [5]): 20% | Population Hoechst High Intensity Objects (%) (U2OS [1]; [5]): 3% | Population Membrane Permeable-Phenotype (%) (U2OS [1]; [5]): 53% | Population Mitochondria Different-Phenotype (%) (U2OS [1]; [5]): 80% | Population Mitotic Cells (%) (U2OS [1]; [5]): 43% | Population Normal (%) (U2OS [1]; [5]): 96% | Population Pyknosed Nuclei (%) (U2OS [1]; [5]): 58% | Population Tubulin-Different-Phenotype (%) (U2OS [1]; [5]): 96% | Total Cell Count (U2OS [1]; [5]): 183 | Population Apoptotic (%) (U2OS [1]; [6]): 61% | Population Fragmented Nuclei (%) (U2OS [1]; [6]): 22% | Population Healthy Nuclei (%) (U2OS [1]; [6]): 27% | Population Hoechst High Intensity Objects (%) (U2OS [1]; [6]): 24% | Population Membrane Permeable-Phenotype (%) (U2OS [1]; [6]): 36% | Population Mitochondria Different-Phenotype (%) (U2OS [1]; [6]): 90% | Population Mitotic Cells (%) (U2OS [1]; [6]): 38% | Population Normal (%) (U2OS [1]; [6]): 75% | Population Pyknosed Nuclei (%) (U2OS [1]; [6]): 49% | Population Tubulin-Different-Phenotype (%) (U2OS [1]; [6]): 95% | Total Cell Count (U2OS [1]; [6]): 123 | Population Apoptotic (%) (U2OS [1]; [7]): 40% | Population Fragmented Nuclei (%) (U2OS [1]; [7]): 4% | Population Healthy Nuclei (%) (U2OS [1]; [7]): 88% | Population Hoechst High Intensity Objects (%) (U2OS [1]; [7]): 1% | Population Membrane Permeable-Phenotype (%) (U2OS [1]; [7]): 5% | Population Mitochondria Different-Phenotype (%) (U2OS [1]; [7]): 13% | Population Mitotic Cells (%) (U2OS [1]; [7]): 60% | Population Normal (%) (U2OS [1]; [7]): 98% | Population Pyknosed Nuclei (%) (U2OS [1]; [7]): 6% | Population Tubulin-Different-Phenotype (%) (U2OS [1]; [7]): 26% | Total Cell Count (U2OS [1]; [7]): 129 | Population Apoptotic (%) (U2OS [1]; [8]): 75% | Population Fragmented Nuclei (%) (U2OS [1]; [8]): 3% | Population Healthy Nuclei (%) (U2OS [1]; [8]): 93% | Population Hoechst High Intensity Objects (%) (U2OS [1]; [8]): 10% | Population Membrane Permeable-Phenotype (%) (U2OS [1]; [8]): 8% | Population Mitochondria Different-Phenotype (%) (U2OS [1]; [8]): 29% | Population Mitotic Cells (%) (U2OS [1]; [8]): 25% | Population Normal (%) (U2OS [1]; [8]): 89% | Population Pyknosed Nuclei (%) (U2OS [1]; [8]): 2% | Population Tubulin-Different-Phenotype (%) (U2OS [1]; [8]): 31% | Total Cell Count (U2OS [1]; [8]): 157 | Population Apoptotic (%) (U2OS [1]; [9]): 85% | Population Fragmented Nuclei (%) (U2OS [1]; [9]): 37% | Population Healthy Nuclei (%) (U2OS [1]; [9]): 10% | Population Hoechst High Intensity Objects (%) (U2OS [1]; [9]): 16% | Population Membrane Permeable-Phenotype (%) (U2OS [1]; [9]): 92% | Population Mitochondria Different-Phenotype (%) (U2OS [1]; [9]): 100% | Population Mitotic Cells (%) (U2OS [1]; [9]): 14% | Population Normal (%) (U2OS [1]; [9]): 83% | Population Pyknosed Nuclei (%) (U2OS [1]; [9]): 52% | Population Tubulin-Different-Phenotype (%) (U2OS [1]; [9]): 92% | Total Cell Count (U2OS [1]; [9]): 231 | Population Apoptotic (%) (U2OS [1]; [10]): 76% | Population Fragmented Nuclei (%) (U2OS [1]; [10]): 33% | Population Healthy Nuclei (%) (U2OS [1]; [10]): 17% | Population Hoechst High Intensity Objects (%) (U2OS [1]; [10]): 30% | Population Membrane Permeable-Phenotype (%) (U2OS [1]; [10]): 75% | Population Mitochondria Different-Phenotype (%) (U2OS [1]; [10]): 91% | Population Mitotic Cells (%) (U2OS [1]; [10]): 23% | Population Normal (%) (U2OS [1]; [10]): 69% | Population Pyknosed Nuclei (%) (U2OS [1]; [10]): 49% | Population Tubulin-Different-Phenotype (%) (U2OS [1]; [10]): 91% | Total Cell Count (U2OS [1]; [10]): 164 | Growth Rate (U2OS [2]; 0 h, replicate number 1, timepoint 0 hours): 0 | Growth Rate (U2OS [2]; 6 h, replicate number 1, timepoint 6 hours): 0 | Growth Rate (U2OS [2]; 12 h, replicate number 1, timepoint 12 hours): 0 | Growth Rate (U2OS [2]; 18 h, replicate number 1, timepoint 18 hours): 0 | Growth Rate (U2OS [2]; 24 h, replicate number 1, timepoint 24 hours): 0
